Source: PubChem BioAssay
Inconclusive results are not listed.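 The calls were made as follows, unless noted: active = viability increase at or above a cutoff of the median across tested compounds plus 3 SD (cut at about 8.5% in these data, passing the limit was not always enough); inconclusive = some gains above the cutoff, reason not given; inactive = the rest.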

Assays:
[1] = OD615 S. cerevisiae growth inhibition, permissive medium, pilot counter-assay, permissive growth control for S. cerevisiae lifespan shortening project (AID 705;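 active = growth inhibition above 25% in both replicates, a cutoff set 3 SD above the mean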); conditions: OD615, 24 h, at 10 µM, active compounds read high
How it was run: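 Material: engineered DeaD yeast; Compound: one dose 10 µM, DMSO 0.25% final; Detection: absorbance (optical density) at 615 nm; Buffer or medium: permissive raffinose/galactose medium; Timing: 24 h exposure, 30 °C.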

[2] = Restrictive medium S. cerevisiae growth inhibition, OD615, pilot screen of yeast lifespan reduction project, restrictive growth control (AID 706;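 active = growth inhibition above a set limit, 3 SD over mean compound inhibition, in both replicates, cut at about 43% in these data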;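 also: modified DeaD lifespan yeast strain shifted to restrictive glucose medium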); conditions: OD615, 48 h, at 10 µM, active compounds read high
How it was run: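 Buffer or medium: restrictive glucose medium (CSMM-D); test system: modified S. cerevisiae; doses: single dose of 10 µM compound final, 0.25% DMSO; schedule: 48 h compound exposure at 30 °C; detection: absorbance (optical density) measured at 615 nm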

[3] = viability gain of MRP-1-high H69AR cells under doxorubicin, pilot screen, MRP-1 activator project, CellTiter-Glo, duplicate (AID 807); conditions: H69AR viability with doxorubicin, CellTiter-Glo luminescence; at 10 µM; active compounds read high;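 also: compound pretreatment 18-22 h then 72 h combined with doxorubicin; 0% = doxorubicin alone and 100% = vehicle without doxorubicin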
[4] = growth suppression of beta-catenin knockout HCT116, pilot screen, human colon tumor cells (AID 823;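 active = cell viability at or below a set limit in both duplicate runs, the limit being the all-compound median minus 4 SD, cut at about 23% in these data, passing the limit was not always enough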;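 also: 0% = wells killed by 20 µM Hyamine and 100% = untreated DMSO cell wells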); conditions: CellTiter-Glo, 60 h, at 10 µM, active compounds read low
[5] = growth suppression of PTEN-deleted HCT116, pilot screen, cell-based, HCT116 clonal line, CellTiter-Glo (AID 824;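 active = viability at or below 27.92% in each of two runs, the all-compound median minus 4 SD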;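 also: 0% = 20 µM Hyamine control and 100% = vehicle cell control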); conditions: 60 h, at 10 µM, active compounds read low
[6] = inhibitors of the yeast RAM network, pilot screen, dse1pr::URA3 reporter, 5-FOA selection (AID 869;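 active = inhibition over a set limit, the all-compound mean plus 3 SD, in both replicate runs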;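 also: 0% = DMSO wells with no growth and 100% = 10 µM 1-NA-PP1 with full growth; RAM network block rescues cells from 5-FOA so hits raise OD615 growth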); conditions: S. cerevisiae dse1pr::URA3 5-FOA growth, OD615, 2 d; at 10 µM; active compounds read high; strain carries analog-sensitive mutant Cbk1 kinase
[7] = RAM signaling pathway blockade in yeast – S. cerevisiae, Pdr1DBD-CYC8 efflux-inhibited sensitized strain, primary screen (AID 1298;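 active = RAM network inhibition above 8.4% in each of two replicates, 3 SD over the compound average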;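 also: 0% = DMSO untreated cells without growth and 100% = 10 µM 1-NA-PP1 full growth; higher means more yeast growth rescued from 5-FOA killing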); conditions: S. cerevisiae cbk1-as DSE1-URA3 strain, 5-FOA growth OD615, 2 d; at 50 µM; active compounds read high

O=C(c1cnn2c(C(F)(F)F)cc(-c3ccccc3)nc12)N1CCOCC1
inactive: growth inhibition [1] -14.6% | growth inhibition [2] -10% | viability increase [3] -2.81% | viability [4] 103% | viability [5] 99.8% | inhibition [6] 0.505% | RAM network inhibition [7] -1.1%

O=C(NCc1ccco1)N1c2ccccc2Sc2ccccc21
inactive: growth inhibition [1] -12.9% | growth inhibition [2] -8.64% | viability increase [3] -4.68% | viability [4] 88% | viability [5] 91.6% | inhibition [6] 0.805% | RAM network inhibition [7] 4.32%

CCC(C)Sc1nc2c(cnn2-c2ccc(C)cc2)c(=O)[nH]1 (configuration not stated)
inactive: growth inhibition [1] -13% | growth inhibition [2] -3.34% | viability increase [3] -3.06% | viability [4] 93.9% | viability [5] 88.9% | inhibition [6] 4.24% | RAM network inhibition [7] 0.41%

COc1ccc(S(=O)(=O)Cc2ccc(C(=O)NC3CC3)o2)cc1
inactive: growth inhibition [1] 1.37% | growth inhibition [2] -4.7% | viability increase [3] -3.02% | viability [4] 75.5% | viability [5] 87.9% | inhibition [6] 0.85% | RAM network inhibition [7] 2.57%

O=C1CC(Nc2ccc(N3CCOCC3)cc2)C(=O)N1c1cccc(C(F)(F)F)c1 (configuration not stated)
inactive: growth inhibition [1] 4.95% | growth inhibition [2] -14.4% | viability increase [3] -2.76% | viability [4] 110% | viability [5] 98.2% | inhibition [6] 0.74% | RAM network inhibition [7] 5.28%

O=C(Cn1nc(Cc2cccnc2)c2ccccc2c1=O)NCCCN1CCCC1=O
inactive: growth inhibition [1] 3.02% | growth inhibition [2] -5.47% | viability increase [3] -0.8% | viability [4] 103% | viability [5] 97.3% | inhibition [6] 0.75% | RAM network inhibition [7] 0.25%

CCOC(=O)Cc1cnc(NC(=O)c2ccccc2)s1
inactive: growth inhibition [1] 6.17% | growth inhibition [2] 5.05% | viability increase [3] -1.51% | viability [4] 92.3% | viability [5] 89.6% | inhibition [6] 0.365% | RAM network inhibition [7] 2.27%

CN(C)c1nc(N)nc(-c2cccnc2)n1
inactive: growth inhibition [1] -0.465% | growth inhibition [2] 3.66% | viability increase [3] 0.55% | viability [4] 102% | viability [5] 103% | inhibition [6] 1.14% | RAM network inhibition [7] 5.69%

Cc1cc(N2C(=O)CC(Cc3ccccc3)C2=O)no1 (configuration not stated)
inactive: growth inhibition [1] -6.49% | growth inhibition [2] -11.5% | viability increase [3] 1.08% | viability [4] 103% | viability [5] 103% | inhibition [6] 1.55% | RAM network inhibition [7] 2.8%

O=C(NCCc1csc(-c2ccccc2)n1)c1cccs1
inactive: growth inhibition [1] -8.41% | growth inhibition [2] 2.89% | viability increase [3] 2.21% | viability [4] 93.7% | viability [5] 94.5% | inhibition [6] 0.41% | RAM network inhibition [7] 3.89%

COCCCNC(=O)c1oc2ccc(S(=O)(=O)N(C)C3CCCCC3)cc2c1C
inactive: growth inhibition [1] 1.36% | growth inhibition [2] 5.4% | viability increase [3] 0.15% | viability [4] 90.1% | viability [5] 94.2% | inhibition [6] -0.46% | RAM network inhibition [7] 1.23%

COC(=O)C1C(=O)c2c([nH]c(C(=O)OC3CCCCCC3)c2C)CC1C (configuration not stated)
inactive: growth inhibition [1] 1.09% | growth inhibition [2] 2.59% | viability increase [3] -2.6% | viability [4] 102% | viability [5] 91.1% | inhibition [6] 1.3% | RAM network inhibition [7] 3.01%

Cc1cc(N2CCN(C3CCCCC3)CC2)n2nc(C)nc2n1
inactive: growth inhibition [1] 5.17% | growth inhibition [2] 4.13% | viability increase [3] -2.07% | viability [4] 93.5% | viability [5] 96.2% | inhibition [6] 2.16% | RAM network inhibition [7] 5.03%

O=C(Cn1c(-c2cncs2)nc2ccccc21)NCCc1ccccc1
inactive: growth inhibition [1] -6.77% | growth inhibition [2] -8.58% | viability increase [3] -2.77% | viability [4] 99.6% | viability [5] 92.7% | inhibition [6] 1.25% | RAM network inhibition [7] 4.43%

CN(C)c1ccc(S(=O)(=O)c2ccc(Cl)cc2)cc1
inactive: growth inhibition [1] 2.13% | growth inhibition [2] 16.1% | viability increase [3] -1.11% | viability [4] 103% | viability [5] 100% | inhibition [6] 1.79% | RAM network inhibition [7] 5.79%

Cc1ccc(Cl)cc1N1CCN(C(=O)C2CCC(=O)N2C(C)C)CC1 (configuration not stated)
inactive: growth inhibition [1] -2.15% | growth inhibition [2] -5.95% | viability increase [3] 2.45% | viability [4] 93.6% | viability [5] 85.8% | inhibition [6] -0.505% | RAM network inhibition [7] 5.7%

CC(C)C(NC(=O)CN1C(=O)c2ccccc2S1(=O)=O)C(C)C
inactive: growth inhibition [1] -10% | growth inhibition [2] -13% | viability increase [3] -2.05% | viability [4] 98.8% | viability [5] 94.3% | inhibition [6] 1.4% | RAM network inhibition [7] -1.56%

Cc1nnc(NC(=O)C(C)Sc2nncn2C)s1 (configuration not stated)
inactive: growth inhibition [1] -15.9% | growth inhibition [2] -22.2% | viability increase [3] 3.71% | viability [4] 107% | viability [5] 94.8% | inhibition [6] 1.18% | RAM network inhibition [7] 1.06%

Cn1c(=O)c2c(nc(SCCNS(=O)(=O)c3ccccc3)n2C)n(C)c1=O
inactive: growth inhibition [1] -20.6% | growth inhibition [2] -16.3% | viability increase [3] -3.87% | viability [4] 101% | viability [5] 99% | inhibition [6] 1.46% | RAM network inhibition [7] 7.66%

Cc1ccc(OCCN2CCCCCC2)c(C)c1
inactive: growth inhibition [1] -6.26% | growth inhibition [2] 2.46% | viability increase [3] -3.81% | viability [4] 71.1% | viability [5] 70.4% | inhibition [6] 1.21% | RAM network inhibition [7] 2.8%

COC(=O)Cn1cnc2c(nnn2-c2cccc(Cl)c2)c1=O
inactive: growth inhibition [1] -0.625% | growth inhibition [2] 0.135% | viability increase [3] 1.53% | viability [4] 108% | viability [5] 99.4% | inhibition [6] 1.28% | RAM network inhibition [7] -1.59%

CCOC(=O)N1CCN(C(=O)CSc2nnc(Cn3c(=O)sc4ccccc43)n2C)CC1
inactive: growth inhibition [1] -12.9% | growth inhibition [2] -13% | viability increase [3] -2.25% | viability [4] 98.4% | viability [5] 95.8% | inhibition [6] 1.69% | RAM network inhibition [7] 1.9%

Cc1cccc(C)c1OCC(O)Cn1ccnc1C (configuration not stated)
inactive: growth inhibition [1] 1.01% | growth inhibition [2] 0.215% | viability increase [3] -1.6% | viability [4] 81.1% | viability [5] 84.7% | inhibition [6] 1.08% | RAM network inhibition [7] -0.1%

COc1cc(Cl)c(S(=O)(=O)n2cnc(C)c2)cc1Cl
inactive: growth inhibition [1] 2.76% | growth inhibition [2] 0.12% | viability increase [3] 0.28% | viability [4] 101% | viability [5] 104% | inhibition [6] 1.33% | RAM network inhibition [7] 2.3%

Cc1cc(C)nc(SCc2ccccc2C#N)n1
inactive: growth inhibition [1] -9.81% | growth inhibition [2] -6.26% | viability increase [3] -0.49% | viability [4] 98.8% | viability [5] 98% | inhibition [6] 0.705% | RAM network inhibition [7] 9.71%

CSc1ccc(C2NC(=O)c3c(sc4c3CCN(C)C4)N2)cc1 (configuration not stated)
inactive: growth inhibition [1] -13.2% | growth inhibition [2] -0.305% | viability increase [3] -2.7% | viability [4] 78.2% | viability [5] 92.5% | inhibition [6] -0.285% | RAM network inhibition [7] 4.99%

CC(=O)c1ccc(NC(=O)CSc2nnc(Cc3cccn3C)n2-c2ccc(F)cc2)cc1
inactive: growth inhibition [1] 0.105% | growth inhibition [2] 12.5% | viability increase [3] -2.21% | viability [4] 98% | viability [5] 94.3% | inhibition [6] 0.005% | RAM network inhibition [7] 5.1%

O=C(c1ccc(CS(=O)(=O)c2c(Cl)cccc2Cl)o1)N1CCN(c2ccccn2)CC1
inactive: growth inhibition [1] -4.86% | growth inhibition [2] -8.68% | viability increase [3] -3.07% | viability [4] 97.8% | viability [5] 93.1% | inhibition [6] -0.07% | RAM network inhibition [7] 3.34%

COc1ccc(S(=O)(=O)N2CCCN(S(=O)(=O)c3ccc(OC)cc3C)CC2)c(C)c1
inactive: growth inhibition [1] -12.6% | growth inhibition [2] -4.12% | viability increase [3] -6.52% | viability [4] 87.2% | viability [5] 84.7% | inhibition [6] -0.105% | RAM network inhibition [7] 3.22%

COc1ccc(C2(C(=O)NCCCN(C)C)CCOCC2)cc1
inactive: growth inhibition [1] -19.3% | growth inhibition [2] -23.9% | viability increase [3] -0.22% | viability [4] 98.3% | viability [5] 100% | inhibition [6] 1.26% | RAM network inhibition [7] 1.69%

CCn1cc(C(=O)N2CCn3c(nc4ccccc43)C2)c(=O)c2ccc(C)nc21
inactive: growth inhibition [1] -10.2% | growth inhibition [2] -4.84% | viability increase [3] -2.81% | viability [4] 104% | viability [5] 94.3% | inhibition [6] 2.08% | RAM network inhibition [7] 0.07%

CCn1cc(C(=O)NCC2CCCO2)c2cc(OC)c(OC)cc2c1=O (configuration not stated)
inactive: growth inhibition [1] -8.12% | growth inhibition [2] -20.1% | viability increase [3] -1.89% | viability [4] 95.4% | viability [5] 101% | inhibition [6] 0.955% | RAM network inhibition [7] 1.29%

O=C(Nc1ccncc1)c1ccccc1F
inactive: growth inhibition [1] -0.355% | growth inhibition [2] 0.36% | viability increase [3] -3.04% | viability [4] 94.3% | viability [5] 98% | inhibition [6] 1.06% | RAM network inhibition [7] 0.96%

CN(CCC#N)C(=O)Cn1nc(Cc2ccncc2)c2ccccc2c1=O
inactive: growth inhibition [1] -2.53% | growth inhibition [2] -1.35% | viability increase [3] 0.95% | viability [4] 102% | viability [5] 95.6% | inhibition [6] 0.515% | RAM network inhibition [7] 0.16%

CCn1cc(CNC(=O)c2cc(Cl)ccc2OC)c(C)n1
inactive: growth inhibition [1] -4.3% | growth inhibition [2] -0.555% | viability increase [3] -0.95% | viability [4] 91% | viability [5] 92.2% | inhibition [6] -0.445% | RAM network inhibition [7] 3.38%

CC(C)N1C(=O)CCC1C(=O)N1CCN(c2ccccn2)CC1 (configuration not stated)
inactive: growth inhibition [1] -11.9% | growth inhibition [2] -15.7% | viability increase [3] 0.54% | viability [4] 107% | viability [5] 103% | inhibition [6] 0.845% | RAM network inhibition [7] 1.45%
